According to ChEMBL document CHEMBL1158444 (J Med Chem, 2009):
pEC50: −log10 of the molar value. Calls of active or inactive are those of the source. No cut-off for these calls is given here.

Key:
Plasma [1] = assay: Fraction unbound in human plasma by at […]; assay type: ADME, cell-free
[2] = target: T1, Metabotropic glutamate receptor 4 (Homo sapiens, UniProt Q14833); assay: Activity at human mGluR4 receptor expressed in CHO cells assessed as effect on calcium mobilization relative to glutamate; assay type: functional, cell-based
T1 sequence (Q14833 whole entry): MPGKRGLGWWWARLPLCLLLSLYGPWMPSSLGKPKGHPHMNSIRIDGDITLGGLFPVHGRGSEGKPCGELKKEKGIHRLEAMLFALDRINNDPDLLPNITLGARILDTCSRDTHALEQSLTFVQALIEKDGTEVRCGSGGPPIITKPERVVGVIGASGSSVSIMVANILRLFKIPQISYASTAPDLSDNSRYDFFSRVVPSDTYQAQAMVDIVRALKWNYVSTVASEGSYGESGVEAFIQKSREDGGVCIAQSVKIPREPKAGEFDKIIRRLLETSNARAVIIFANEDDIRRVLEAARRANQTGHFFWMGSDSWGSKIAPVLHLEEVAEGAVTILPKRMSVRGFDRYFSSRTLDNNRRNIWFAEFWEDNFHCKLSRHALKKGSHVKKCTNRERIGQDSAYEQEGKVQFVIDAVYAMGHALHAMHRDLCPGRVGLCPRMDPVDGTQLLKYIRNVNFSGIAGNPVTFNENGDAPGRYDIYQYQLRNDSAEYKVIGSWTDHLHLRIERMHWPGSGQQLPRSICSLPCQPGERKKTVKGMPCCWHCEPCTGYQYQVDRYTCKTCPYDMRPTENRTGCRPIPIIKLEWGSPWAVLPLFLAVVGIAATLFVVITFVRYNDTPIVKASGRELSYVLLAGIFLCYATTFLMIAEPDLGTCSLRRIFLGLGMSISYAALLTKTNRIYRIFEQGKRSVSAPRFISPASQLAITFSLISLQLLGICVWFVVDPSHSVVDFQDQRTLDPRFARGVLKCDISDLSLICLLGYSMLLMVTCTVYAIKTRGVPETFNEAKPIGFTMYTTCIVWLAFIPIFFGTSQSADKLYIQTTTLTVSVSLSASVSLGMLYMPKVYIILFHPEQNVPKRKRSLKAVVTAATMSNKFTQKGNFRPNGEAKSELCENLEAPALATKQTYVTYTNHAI

[3] = Metabolic stability in rat liver microsomes after 1 hr; assay type: ADME, Microsome; conditions: read-out: Stability
[4] = target: Metabotropic glutamate receptor 4 (Rattus norvegicus) (UniProt P31423); assay: Activity at rat mGluR4 receptor expressed in HEK293 cells assessed as effect on thallium flux relative to glutamate; assay type: cell-based
Metabotropic glutamate receptor 4 (Rattus norvegicus), sequence (P31423 whole entry): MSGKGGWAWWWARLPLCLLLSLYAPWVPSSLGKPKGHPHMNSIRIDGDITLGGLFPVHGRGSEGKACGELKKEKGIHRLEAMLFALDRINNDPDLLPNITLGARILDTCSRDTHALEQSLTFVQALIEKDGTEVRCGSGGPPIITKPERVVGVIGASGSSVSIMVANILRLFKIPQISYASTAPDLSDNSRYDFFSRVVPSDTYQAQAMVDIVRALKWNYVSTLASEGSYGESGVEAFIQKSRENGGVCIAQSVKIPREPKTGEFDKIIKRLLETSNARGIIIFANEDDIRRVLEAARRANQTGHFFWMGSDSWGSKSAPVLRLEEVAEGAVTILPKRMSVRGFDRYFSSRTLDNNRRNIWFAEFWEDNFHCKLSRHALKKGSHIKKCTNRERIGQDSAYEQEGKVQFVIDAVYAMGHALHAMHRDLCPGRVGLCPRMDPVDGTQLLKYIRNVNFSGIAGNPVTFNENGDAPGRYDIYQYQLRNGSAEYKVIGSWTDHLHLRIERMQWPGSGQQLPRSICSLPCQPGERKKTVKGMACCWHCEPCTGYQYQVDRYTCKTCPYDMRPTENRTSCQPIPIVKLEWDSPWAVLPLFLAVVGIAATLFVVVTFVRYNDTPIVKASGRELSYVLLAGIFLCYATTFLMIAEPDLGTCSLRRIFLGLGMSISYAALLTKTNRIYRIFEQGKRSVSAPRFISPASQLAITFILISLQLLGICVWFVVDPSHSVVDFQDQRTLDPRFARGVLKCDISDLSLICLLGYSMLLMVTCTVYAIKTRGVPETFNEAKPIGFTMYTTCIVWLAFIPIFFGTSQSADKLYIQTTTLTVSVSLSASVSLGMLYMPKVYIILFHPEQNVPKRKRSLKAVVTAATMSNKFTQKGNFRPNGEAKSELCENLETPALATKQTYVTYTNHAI

[5] = Metabolic stability in human liver microsomes after 1 hr; assay type: ADME, Microsome; conditions: read-out: Stability
Plasma [6] = assay: Fraction unbound in rat plasma by at […]; assay type: ADME, cell-free
[7] = target: T1, Metabotropic glutamate receptor 4; assay: Activity at human mGluR4 receptor expressed in CHO cells assessed as effect on calcium mobilization; assay type: functional, cell-based
[8] = target: T1, Metabotropic glutamate receptor 4; assay: Activity at human mGluR4 expressed in CHO cells coexpressing Gqi5 protein assessed as fold shifting of glutamate-induced response to left at 30 uM; assay type: cell-based
[9] = target: Metabotropic glutamate receptor 4 (Rattus norvegicus, UniProt P31423); assay: Activity at rat mGluR4 receptor expressed in HEK293 cells assessed as effect on thallium flux
Metabotropic glutamate receptor 4 (Rattus norvegicus, UniProt P31423), sequence (P31423 whole entry): as above

[10] = target: Metabotropic glutamate receptor 4 (Rattus norvegicus) (UniProt P31423); assay: Activity at rat mGluR4 expressed in HEK293 cells coexpressing Gqi5 protein assessed as fold shifting of glutamate-induced response to left at 30 uM; assay type: cell-based
[11] = target: Metabotropic glutamate receptor 3 (Homo sapiens) (UniProt Q14832); assay: Activity at human mGluR3
Plasma [12] = assay: Half life in Sprague-Dawley rat plasma at 10 mg/kg, ip; assay type: ADME, organism-based; parameters: dose 10 mg/kg, route intraperitoneal; conditions: in vivo
How it was run: (§1)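 Rats dosed intraperitoneally at 10mg/kg with the hydrochloride salt, given as an aqueous microsuspension containing 10% tween 80. Compound levels in brain and plasma were measured at 0.5, 1 and 8 h after administration.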

[13] = target: Metabotropic glutamate receptor 8 (Homo sapiens) (UniProt O00222); assay: Activity at human mGluR8 assessed as fold shifting of glutamate-induced response to left
[14] = target: Metabotropic glutamate receptor 5 (Homo sapiens) (UniProt P41594); assay: Activity at human mGluR5
Metabotropic glutamate receptor 5 (Homo sapiens), sequence (P41594 21-1212 limits assumed): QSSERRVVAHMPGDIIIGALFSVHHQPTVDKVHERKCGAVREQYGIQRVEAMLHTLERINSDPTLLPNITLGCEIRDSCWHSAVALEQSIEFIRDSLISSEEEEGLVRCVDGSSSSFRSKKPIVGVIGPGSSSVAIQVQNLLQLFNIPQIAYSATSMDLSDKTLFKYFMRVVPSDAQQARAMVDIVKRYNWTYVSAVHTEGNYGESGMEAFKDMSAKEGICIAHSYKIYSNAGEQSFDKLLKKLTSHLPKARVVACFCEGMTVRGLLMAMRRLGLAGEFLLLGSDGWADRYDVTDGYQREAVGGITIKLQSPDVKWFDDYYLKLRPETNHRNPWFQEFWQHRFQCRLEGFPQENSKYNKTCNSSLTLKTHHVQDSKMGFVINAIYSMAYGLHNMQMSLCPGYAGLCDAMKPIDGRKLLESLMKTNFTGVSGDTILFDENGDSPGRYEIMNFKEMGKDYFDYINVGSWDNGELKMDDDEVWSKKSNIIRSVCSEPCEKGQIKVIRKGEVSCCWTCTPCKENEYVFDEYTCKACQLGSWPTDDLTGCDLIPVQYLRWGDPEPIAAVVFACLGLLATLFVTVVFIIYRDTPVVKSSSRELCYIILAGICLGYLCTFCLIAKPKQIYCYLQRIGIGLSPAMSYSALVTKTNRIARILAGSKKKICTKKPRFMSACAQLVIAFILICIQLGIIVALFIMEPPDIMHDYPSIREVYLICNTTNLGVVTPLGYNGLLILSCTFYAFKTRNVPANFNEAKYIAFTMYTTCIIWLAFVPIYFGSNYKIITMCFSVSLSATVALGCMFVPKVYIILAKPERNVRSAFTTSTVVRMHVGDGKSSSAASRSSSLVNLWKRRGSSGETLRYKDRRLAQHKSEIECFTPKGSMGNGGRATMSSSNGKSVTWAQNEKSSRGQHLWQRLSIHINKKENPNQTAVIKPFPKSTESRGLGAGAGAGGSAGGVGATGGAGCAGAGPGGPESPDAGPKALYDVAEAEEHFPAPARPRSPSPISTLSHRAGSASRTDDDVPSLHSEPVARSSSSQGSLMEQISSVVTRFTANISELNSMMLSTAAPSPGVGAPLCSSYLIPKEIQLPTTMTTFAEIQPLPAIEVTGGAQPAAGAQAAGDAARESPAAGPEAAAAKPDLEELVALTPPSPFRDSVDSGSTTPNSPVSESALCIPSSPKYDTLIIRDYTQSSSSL

[15] = AUC in Sprague-Dawley rat brain at 10 mg/kg, ip; assay type: ADME, organism-based; parameters: dose 10 mg/kg, route intraperitoneal; how it was run: as §1
[16] = target: Metabotropic glutamate receptor 2 (Homo sapiens) (UniProt Q14416); assay: Activity at human mGluR2
Metabotropic glutamate receptor 2 (Homo sapiens), sequence (Q14416 19-872 limits assumed): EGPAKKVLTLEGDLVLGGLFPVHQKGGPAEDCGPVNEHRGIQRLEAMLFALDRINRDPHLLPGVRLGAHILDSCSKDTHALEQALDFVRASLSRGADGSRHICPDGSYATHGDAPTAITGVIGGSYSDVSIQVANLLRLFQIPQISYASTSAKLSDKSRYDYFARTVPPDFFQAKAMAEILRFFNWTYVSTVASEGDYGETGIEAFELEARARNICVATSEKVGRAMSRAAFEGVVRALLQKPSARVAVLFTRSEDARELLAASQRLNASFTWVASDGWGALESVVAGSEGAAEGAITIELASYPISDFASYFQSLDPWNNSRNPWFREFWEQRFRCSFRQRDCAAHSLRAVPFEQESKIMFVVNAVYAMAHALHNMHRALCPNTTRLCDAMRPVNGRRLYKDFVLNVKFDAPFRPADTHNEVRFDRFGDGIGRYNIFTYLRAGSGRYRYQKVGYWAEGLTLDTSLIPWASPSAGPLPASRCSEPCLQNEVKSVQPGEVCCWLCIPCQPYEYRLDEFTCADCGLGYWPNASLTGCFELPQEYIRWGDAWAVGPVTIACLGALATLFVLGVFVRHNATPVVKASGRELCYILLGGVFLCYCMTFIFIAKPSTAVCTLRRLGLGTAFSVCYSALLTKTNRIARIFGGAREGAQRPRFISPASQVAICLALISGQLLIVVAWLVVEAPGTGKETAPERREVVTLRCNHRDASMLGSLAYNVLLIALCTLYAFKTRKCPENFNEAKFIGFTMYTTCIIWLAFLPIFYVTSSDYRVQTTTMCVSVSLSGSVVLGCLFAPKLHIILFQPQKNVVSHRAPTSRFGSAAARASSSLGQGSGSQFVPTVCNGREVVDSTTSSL

[17] = target: Metabotropic glutamate receptor 7 (Homo sapiens) (UniProt Q14831); assay: Activity at human mGluR7
Metabotropic glutamate receptor 7 (Homo sapiens), sequence (Q14831 whole entry): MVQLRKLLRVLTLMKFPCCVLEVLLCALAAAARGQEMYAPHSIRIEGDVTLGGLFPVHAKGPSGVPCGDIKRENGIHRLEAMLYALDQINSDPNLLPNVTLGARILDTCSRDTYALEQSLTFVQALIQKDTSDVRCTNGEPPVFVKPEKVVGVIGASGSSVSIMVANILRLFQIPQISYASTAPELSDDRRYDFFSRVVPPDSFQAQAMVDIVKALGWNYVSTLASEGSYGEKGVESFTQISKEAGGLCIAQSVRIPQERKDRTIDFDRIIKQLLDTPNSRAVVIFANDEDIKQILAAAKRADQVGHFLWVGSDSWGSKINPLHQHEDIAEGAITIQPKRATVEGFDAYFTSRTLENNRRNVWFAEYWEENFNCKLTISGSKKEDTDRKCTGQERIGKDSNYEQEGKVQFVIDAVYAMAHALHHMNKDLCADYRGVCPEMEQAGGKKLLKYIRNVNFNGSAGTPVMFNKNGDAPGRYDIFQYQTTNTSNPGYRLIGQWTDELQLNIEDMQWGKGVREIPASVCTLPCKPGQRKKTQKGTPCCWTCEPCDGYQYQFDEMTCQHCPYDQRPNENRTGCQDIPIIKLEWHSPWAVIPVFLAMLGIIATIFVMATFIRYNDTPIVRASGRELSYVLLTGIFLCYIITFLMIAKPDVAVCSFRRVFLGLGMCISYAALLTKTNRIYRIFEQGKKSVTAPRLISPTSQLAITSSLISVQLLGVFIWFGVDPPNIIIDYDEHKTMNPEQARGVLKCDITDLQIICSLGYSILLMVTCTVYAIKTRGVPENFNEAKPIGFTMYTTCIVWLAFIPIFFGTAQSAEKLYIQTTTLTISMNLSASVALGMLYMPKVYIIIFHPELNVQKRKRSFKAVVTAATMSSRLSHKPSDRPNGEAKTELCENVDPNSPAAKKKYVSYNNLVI

Brain = assay: Half life in Sprague-Dawley rat brain at 10 mg/kg, ip; assay type: ADME, organism-based; parameters: dose 10 mg/kg, route intraperitoneal; conditions: in vivo; how it was run: as §1
[18] = Apparent oral clearance in Sprague-Dawley rat at 10 mg/kg, ip; assay type: ADME, organism-based; parameters: dose 10 mg/kg; conditions: in vivo; how it was run: as §1
[19] = Cmax in Sprague-Dawley rat brain at 10 mg/kg, ip; assay type: ADME, organism-based; parameters: dose 10 mg/kg, route intraperitoneal; how it was run: as §1
Plasma [20] = assay: Cmax in Sprague-Dawley rat plasma at 10 mg/kg, ip; assay type: ADME, organism-based; parameters: dose 10 mg/kg, route intraperitoneal; conditions: in vivo
Plasma [21] = assay: AUC in Sprague-Dawley rat plasma at 10 mg/kg, ip; assay type: ADME, organism-based; parameters: dose 10 mg/kg, route intraperitoneal; conditions: in vivo
[22] = target: Metabotropic glutamate receptor 1 (Homo sapiens) (UniProt Q13255); assay: Activity at human mGluR1

Compound | Emax [2] [%] | Emax [4] [%] | pEC50 [7] | pEC50 [9] | other results
O=C(Nc1cccc(C(F)(F)F)c1)c1ccccn1 | 150 | 81 | – | – | Fu (Plasma [1]): 1.3%; remaining at 1 h [3]: 19%; remaining at 1 h [5]: 26%; Fu (Plasma [6]): 2.9%
O=C(Nc1ccc(Cl)c(Cl)c1)c1ccsc1 | – | – | < 5.00 | – | –
COc1nc(NC(=O)c2ccccn2)ccc1Cl | 95 | – | < 5.30 | – | –
O=C(Nc1cccc(Cl)c1)c1ccco1 | – | – | < 5.30 | – | fold change (FC) [8]: 5
O=C(Nc1ccc2c(c1)OCO2)c1ccccn1 | 90 | 50 | < 5.00 | 6.30 | –
COc1cc(NC(=O)c2ccccn2)ncn1 | – | – | < 5.00 | < 5.00 | –
O=C(Nc1ccc(Cl)c(Cl)c1)c1cc2ccccc2o1 | – | – | < 5.00 | – | –
O=C(Nc1cccc(Cl)c1)c1ccccn1 | 227 | 124 | 5.96 | 6.54 | fold change (FC) [10]: 31.4; fold change (FC) [8]: 18.1
O=C(Nc1ccc(Cl)c(Cl)c1)c1ccc(Br)o1 | 62 | – | 5.39 | – | –
COc1ccc(NC(=O)c2ccccn2)cc1OC | 164 | 102 | < 5.30 | 5.62 | –
O=C(Nc1ccc(Cl)c(Cl)c1)c1ccccn1 | 80 | – | 5.85 | – | –
O=C(Nc1ccc(Cl)c(Cl)c1)C1CCCCC1 | – | – | < 5.00 | – | –
O=C(Nc1ccc(Cl)c(Cl)c1)c1ccccc1 | – | – | < 5.00 | – | –
O=C(Nc1ccccc1)[C@]12C[C@H]1/C(=N\O)c1ccccc1O2 | 251 | 88 | – | 5.69 | fold change (FC) [10]: 8.8
O=C(Nc1ccc(Cl)c(Cl)c1)c1ccc(-c2ccccc2)o1 | – | – | < 5.00 | – | –
Cn1cccc1C(=O)Nc1ccc(Cl)c(Cl)c1 | – | – | < 5.00 | – | –

Compound | Emax [2] [%] | Emax [4] [%] | pEC50 [7] | pEC50 [9] | other results
COc1cc(NC(=O)c2ccccn2)ccc1Cl | 182 | 109 | – | – | Activity [11]: inactive; t1/2 (Plasma [12]): 114 min; fold change (FC) [13]: 2.7; Activity [14]: 5.1 µM; AUC [15]: 705 ng·h/mL; Activity [16]: inactive; Fu (Plasma [1]): 2.2%; Activity [17]: inactive; t1/2 (Brain): 9 min; remaining at 1 h [3]: 1.8%; CL/F [18]: 894 mL/min/kg; Cmax [19]: 1580 ng/mL; fold change (FC) [10]: 35.3; Cmax (Plasma [20]): 154 ng/mL; AUC (Plasma [21]): 173 ng·h/mL; fold change (FC) [8]: 28.1; Activity [22]: inactive; remaining at 1 h [5]: 5.3%; Fu (Plasma [6]): 2.4%
Cc1cc(NC(=O)c2ccco2)ccc1Br | – | – | < 5.30 | – | fold change (FC) [8]: 4.3
COc1cc(NC(=O)c2ccccn2)ccc1C | 178 | 121 | 6.25 | 6.68 | fold change (FC) [10]: 35.3; fold change (FC) [8]: 16.8
COc1ccc(NC(=O)c2ccccn2)cc1Cl | 161 | 108 | 5.96 | 6.13 | fold change (FC) [10]: 12; fold change (FC) [8]: 7.2
O=C(Nc1ccc(F)c(C(F)(F)F)c1)c1ccccn1 | 54 | 42 | 5.82 | 6.00 | fold change (FC) [10]: 2.7; fold change (FC) [8]: 2.1
O=C(Nc1ccc(Cl)c(Cl)c1)c1ccncn1 | 83 | – | 5.55 | – | –
O=C(Nc1ccc(Cl)c(C(F)(F)F)c1)c1ccccn1 | 47 | 41 | 5.68 | 5.77 | fold change (FC) [10]: 2.1; fold change (FC) [8]: 1.8
O=C(Nc1ccc(Cl)c(Cl)c1)c1ccco1 | 135 | – | < 5.30 | – | –
O=C(Nc1ccc(Cl)c(Cl)c1)c1cnccn1 | – | – | < 5.00 | – | –
O=C(Nc1ccc(Cl)c(Cl)c1)c1ccno1 | – | – | < 5.00 | – | –
O=C(Nc1cccc(OC(F)F)c1)c1ccccn1 | 235 | 113 | – | – | Activity [11]: inactive; t1/2 (Plasma [12]): 15.6 min; Activity [14]: > 10 µM; AUC [15]: 976 ng·h/mL; Activity [16]: inactive; Fu (Plasma [1]): 4%; Activity [17]: inactive; t1/2 (Brain): 23.4 min; remaining at 1 h [3]: 1.4%; CL/F [18]: 1420 mL/min/kg; Cmax [19]: 1680 ng/mL; Cmax (Plasma [20]): 188 ng/mL; AUC (Plasma [21]): 99 ng·h/mL; Activity [22]: inactive; remaining at 1 h [5]: 2.4%; Fu (Plasma [6]): 5.8%
N#Cc1ccc(NC(=O)c2ccccn2)cc1C(F)(F)F | – | – | < 5.00 | < 5.00 | –
O=C(Nc1cccc(C(F)(F)F)n1)c1ccccn1 | – | – | < 5.00 | < 5.00 | –
COc1cc(NC(=O)c2ccccn2)ccc1F | 207 | 107 | 6.11 | 6.43 | Activity [11]: inactive; Activity [13]: inactive; Activity [14]: inactive; Activity [16]: inactive; Fu (Plasma [1]): 5.1%; Activity [17]: inactive; remaining at 1 h [3]: 6.3%; fold change (FC) [10]: 26.7; fold change (FC) [8]: 17.5; Activity [22]: inactive; remaining at 1 h [5]: 3%; Fu (Plasma [6]): 6.5%
O=C(Nc1cccc(OC(F)(F)F)c1)c1ccccn1 | 132 | 75 | – | – | Fu (Plasma [1]): 0.8%; remaining at 1 h [3]: 20%; remaining at 1 h [5]: 22%; Fu (Plasma [6]): 1.6%
